Data set [1] deals with Casein kinase II (Homo sapiens, UniProt P67870+P68400+P19784). The experiment in a line: (§1) Inhibition of CK2 (unknown origin) using RRRDDDSDDD-NH2 as susbtrate incubated for 15 mins in presence of [gamma-32P]ATP. Type of data set: protein-complex assay.
The nature of data set [2]: Dissociation constant, pKa of compound. Format: physicochemical.
For data set [3], the target named is Dual specificity protein kinase CLK1 (Homo sapiens, UniProt P49759). The experiment in a line: Inhibition of recombinant human GST-tagged CLK1 catalytic domain (129 to 484 residues) expressed in Escherichia coli using GRSRSRSRSRSRSRSR as substrate incubated for 15 mins in presence of [gamma-32P]ATP. The gist of the method: (§2)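 Purified recombinant kinase with 100 µM ATP. IC50 values are averages of at least two independent determinations.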

Data set [4] has as its target T1, Dual specificity tyrosine-phosphorylation-regulated kinase 2 (Homo sapiens, UniProt Q92630).
T1 sequence (Q92630 whole entry): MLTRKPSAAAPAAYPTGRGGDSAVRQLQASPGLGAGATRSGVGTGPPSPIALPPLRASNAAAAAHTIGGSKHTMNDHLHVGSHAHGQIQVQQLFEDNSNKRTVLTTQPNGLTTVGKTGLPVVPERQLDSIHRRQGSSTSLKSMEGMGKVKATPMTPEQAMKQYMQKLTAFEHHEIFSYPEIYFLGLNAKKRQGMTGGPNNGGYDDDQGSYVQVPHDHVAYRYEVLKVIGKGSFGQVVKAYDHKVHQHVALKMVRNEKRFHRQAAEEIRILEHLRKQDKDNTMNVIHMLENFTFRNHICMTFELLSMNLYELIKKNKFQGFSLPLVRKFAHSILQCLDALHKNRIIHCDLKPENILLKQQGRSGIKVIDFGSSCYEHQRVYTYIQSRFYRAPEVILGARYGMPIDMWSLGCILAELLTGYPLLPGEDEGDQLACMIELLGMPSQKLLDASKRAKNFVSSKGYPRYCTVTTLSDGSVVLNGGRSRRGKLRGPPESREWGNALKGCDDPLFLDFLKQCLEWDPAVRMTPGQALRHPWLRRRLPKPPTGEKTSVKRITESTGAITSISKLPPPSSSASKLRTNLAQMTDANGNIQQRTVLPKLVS
The experiment in a line: Inhibition of recombinant human N-terminal GST-tagged DYRK2 expressed in Escherichia coli BL21(DE3) cells using KKISGRLSPIMTEQ-NH2 as substrate incubated for 15 mins in presence of [gamma-32P]ATP. In a few lines:
as §2

Data set [5] concerns the target T2, Dual specificity tyrosine-phosphorylation-regulated kinase 1A (Homo sapiens, UniProt Q13627). Nature of the data set: Inhibition of recombinant human N-terminal His6-tagged DYRK1A catalytic domain expressed in Escherichia coli BL21(DE3) cells using KKISGRLSPIMTEQ-NH2 as substrate incubated for 15 mins in presence of [gamma-32P]ATP.
Data set [6] has as its target Dual specificity tyrosine-phosphorylation-regulated kinase 1B (Homo sapiens, UniProt Q9Y463). Nature of the data set: Inhibition of full length recombinant human GST-tagged DYRK1B expressed in insect cells using KKISGRLSPIMTEQ-NH2 as substrate incubated for 15 mins in presence of [gamma-32P]ATP.
Data set [7] addresses Protein kinase C beta type (Homo sapiens, UniProt P05771). Nature of the data set: Inhibition of PKCbeta (unknown origin) incubated for 15 mins in presence of [gamma-32P]ATP. The gist of the method: (§3)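 Purified recombinant kinase assayed with 100 μM ATP. Values averaged from at least two independent determinations.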
Data set [8] addresses Casein kinase II (Homo sapiens, UniProt P19784+P67870+P68400). The description is as §1. Format: protein-complex assay.
The nature of data set [9]: Half life in rat plasma at 1 uM by LC-MS/MS analysis. Type of data set: ADME, cell-free. In a few lines: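 Pooled heparinized rat plasma incubated with 1 μM compound at 37 °C, sampled at 0, 5, 15, 30, 60 and 120 min. Reaction stopped with 5 volumes cold acetonitrile containing internal standard. Remaining compound quantified by LC-MS/MS. Half-life given as mean of two experiments.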

The test system of a further data set is Plasma. Nature of the data set: Metabolic stability in rat plasma assessed as drug degradation at 1 uM after 120 mins by LC-MS/MS analysis. The settings on record: 2 h. Type of data set: ADME, cell-free. In a few lines:
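Compound (1 µM) in pooled heparinised rat plasma at 37 °C, sampled at 0, 5, 15, 30, 60 and 120 min. Reaction stopped with 5 volumes of cold acetonitrile containing internal standard. Remaining compound was measured by LC-MS/MS; means of two experiments.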

Data set [10] deals with Epidermal growth factor receptor (Homo sapiens, UniProt P00533). Nature of the data set: Inhibition of EGFR (unknown origin) incubated for 15 mins in presence of [gamma-32P]ATP. The gist of the method:
as §3

Data set [11] can be described thus: Growth inhibition of human U87MG cells after 4 days by MTT assay. Format: functional, cell-based, U-87MG ATCC. The following applies: U-87 MG, 96 h.
For data set [12], the target named is T2, Dual specificity tyrosine-phosphorylation-regulated kinase 1A. Nature of the data set: Inhibition of tetracycline-inducible EGFP-DYRK1A (unknown origin) expressed in HEK293 cells coexpressing full length human EGFP-tau protein assessed as reduction in tau-Thr212 phosphorylation incubated overnight by immunoblotting assay. On the technique in general: Immunoblotting shows a protein as a band on a membrane.

The term IC50 denotes the concentration that gives 50% inhibition. For orientation: pKa means the pH at which an ionisable group is half protonated. Low readings indicate a group that gives up its proton readily, high ones a group that holds its proton tightly. What is called half-life is how long it takes for the measured level to halve.

Sequence of Epidermal growth factor receptor (P00533 whole entry): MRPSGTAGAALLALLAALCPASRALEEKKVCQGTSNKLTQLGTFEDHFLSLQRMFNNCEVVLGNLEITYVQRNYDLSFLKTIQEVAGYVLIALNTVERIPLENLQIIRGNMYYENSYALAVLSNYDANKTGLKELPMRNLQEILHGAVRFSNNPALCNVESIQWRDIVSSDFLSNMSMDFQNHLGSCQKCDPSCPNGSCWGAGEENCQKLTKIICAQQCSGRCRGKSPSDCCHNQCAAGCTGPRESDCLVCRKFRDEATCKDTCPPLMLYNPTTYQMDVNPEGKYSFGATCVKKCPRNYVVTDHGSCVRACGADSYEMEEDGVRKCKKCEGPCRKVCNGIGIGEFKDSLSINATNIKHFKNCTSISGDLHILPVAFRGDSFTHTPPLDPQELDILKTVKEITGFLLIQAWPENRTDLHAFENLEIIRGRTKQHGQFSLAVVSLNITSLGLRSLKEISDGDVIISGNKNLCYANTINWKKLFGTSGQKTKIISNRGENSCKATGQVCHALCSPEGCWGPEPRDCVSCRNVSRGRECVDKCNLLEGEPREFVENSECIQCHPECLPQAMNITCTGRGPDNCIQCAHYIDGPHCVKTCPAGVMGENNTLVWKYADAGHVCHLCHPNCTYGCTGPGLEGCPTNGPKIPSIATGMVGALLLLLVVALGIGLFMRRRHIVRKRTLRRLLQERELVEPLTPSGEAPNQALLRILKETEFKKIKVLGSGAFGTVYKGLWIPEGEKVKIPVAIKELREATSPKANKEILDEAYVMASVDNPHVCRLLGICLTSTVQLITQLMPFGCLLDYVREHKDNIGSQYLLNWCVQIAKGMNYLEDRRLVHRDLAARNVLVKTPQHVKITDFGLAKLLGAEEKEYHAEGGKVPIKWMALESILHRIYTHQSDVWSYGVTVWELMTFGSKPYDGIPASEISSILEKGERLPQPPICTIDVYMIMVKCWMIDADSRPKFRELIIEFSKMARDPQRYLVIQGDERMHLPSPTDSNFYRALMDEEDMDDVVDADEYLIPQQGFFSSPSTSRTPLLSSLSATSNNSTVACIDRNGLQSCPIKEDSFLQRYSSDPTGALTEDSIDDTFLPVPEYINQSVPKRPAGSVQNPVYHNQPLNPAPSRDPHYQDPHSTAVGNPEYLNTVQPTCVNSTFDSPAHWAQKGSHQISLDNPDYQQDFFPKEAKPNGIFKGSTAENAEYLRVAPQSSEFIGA
Sequence of Dual specificity tyrosine-phosphorylation-regulated kinase 1B (Q9Y463 whole entry): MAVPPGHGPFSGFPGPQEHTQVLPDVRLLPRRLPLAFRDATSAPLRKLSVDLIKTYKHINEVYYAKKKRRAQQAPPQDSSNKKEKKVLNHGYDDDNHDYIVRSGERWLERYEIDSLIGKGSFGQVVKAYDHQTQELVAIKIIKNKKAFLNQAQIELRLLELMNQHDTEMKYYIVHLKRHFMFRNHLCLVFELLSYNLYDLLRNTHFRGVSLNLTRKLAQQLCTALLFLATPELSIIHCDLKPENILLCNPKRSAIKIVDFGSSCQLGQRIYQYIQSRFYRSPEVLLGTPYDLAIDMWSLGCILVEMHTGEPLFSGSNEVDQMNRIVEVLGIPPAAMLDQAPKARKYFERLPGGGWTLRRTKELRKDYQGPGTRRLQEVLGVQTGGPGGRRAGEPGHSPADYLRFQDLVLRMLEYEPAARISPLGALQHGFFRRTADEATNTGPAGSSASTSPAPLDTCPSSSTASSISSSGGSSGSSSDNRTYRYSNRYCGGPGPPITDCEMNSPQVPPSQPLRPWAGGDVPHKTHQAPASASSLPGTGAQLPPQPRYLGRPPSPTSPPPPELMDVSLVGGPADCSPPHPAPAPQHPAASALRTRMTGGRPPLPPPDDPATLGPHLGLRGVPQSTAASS
Sequence of Casein kinase II (Homo sapiens, UniProt P19784+P67870+P68400) (P67870 whole entry): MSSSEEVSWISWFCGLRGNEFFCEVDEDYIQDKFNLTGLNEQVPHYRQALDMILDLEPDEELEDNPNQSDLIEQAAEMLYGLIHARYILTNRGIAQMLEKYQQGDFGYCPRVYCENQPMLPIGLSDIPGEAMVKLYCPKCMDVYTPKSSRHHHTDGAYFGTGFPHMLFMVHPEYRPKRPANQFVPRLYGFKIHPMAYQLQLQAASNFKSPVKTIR
Sequence of Casein kinase II (Homo sapiens, UniProt P19784+P67870+P68400) (P68400 whole entry): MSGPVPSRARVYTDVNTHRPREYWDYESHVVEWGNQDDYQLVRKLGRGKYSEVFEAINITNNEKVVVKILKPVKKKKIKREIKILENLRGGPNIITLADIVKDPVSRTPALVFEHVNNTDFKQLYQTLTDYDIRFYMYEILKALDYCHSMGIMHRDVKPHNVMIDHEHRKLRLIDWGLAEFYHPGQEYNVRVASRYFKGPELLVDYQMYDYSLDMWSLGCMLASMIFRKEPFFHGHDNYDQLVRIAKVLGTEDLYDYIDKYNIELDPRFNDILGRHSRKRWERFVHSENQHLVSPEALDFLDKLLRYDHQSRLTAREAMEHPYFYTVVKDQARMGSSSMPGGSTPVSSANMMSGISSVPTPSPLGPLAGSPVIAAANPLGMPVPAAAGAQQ
Sequence of Casein kinase II (Homo sapiens, UniProt P19784+P67870+P68400) (P19784 whole entry): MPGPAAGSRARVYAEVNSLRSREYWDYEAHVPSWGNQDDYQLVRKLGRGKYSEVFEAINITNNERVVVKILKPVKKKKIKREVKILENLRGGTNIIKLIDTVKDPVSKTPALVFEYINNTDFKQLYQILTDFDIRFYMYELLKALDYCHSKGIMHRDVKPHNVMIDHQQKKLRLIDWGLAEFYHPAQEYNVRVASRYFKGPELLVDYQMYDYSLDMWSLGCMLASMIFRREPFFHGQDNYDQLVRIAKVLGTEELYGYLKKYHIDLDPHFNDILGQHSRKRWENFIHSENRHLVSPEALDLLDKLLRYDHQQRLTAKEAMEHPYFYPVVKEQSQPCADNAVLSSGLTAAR
Sequence of Dual specificity protein kinase CLK1 (P49759 whole entry, the tested form may be a part): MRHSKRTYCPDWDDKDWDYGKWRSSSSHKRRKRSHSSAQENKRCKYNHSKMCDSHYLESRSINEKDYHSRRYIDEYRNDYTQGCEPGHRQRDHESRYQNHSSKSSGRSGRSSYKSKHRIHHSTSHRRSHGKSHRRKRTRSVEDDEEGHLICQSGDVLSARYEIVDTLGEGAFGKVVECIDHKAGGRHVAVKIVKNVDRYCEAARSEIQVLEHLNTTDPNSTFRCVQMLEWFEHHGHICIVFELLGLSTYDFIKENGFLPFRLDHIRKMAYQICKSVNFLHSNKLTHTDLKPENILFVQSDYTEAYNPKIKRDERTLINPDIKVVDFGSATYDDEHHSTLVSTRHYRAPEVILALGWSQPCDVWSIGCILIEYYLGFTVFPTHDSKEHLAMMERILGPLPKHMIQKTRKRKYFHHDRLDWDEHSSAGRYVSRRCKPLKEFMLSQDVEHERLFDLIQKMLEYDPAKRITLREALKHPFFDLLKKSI
Sequence of Protein kinase C beta type (P05771 whole entry): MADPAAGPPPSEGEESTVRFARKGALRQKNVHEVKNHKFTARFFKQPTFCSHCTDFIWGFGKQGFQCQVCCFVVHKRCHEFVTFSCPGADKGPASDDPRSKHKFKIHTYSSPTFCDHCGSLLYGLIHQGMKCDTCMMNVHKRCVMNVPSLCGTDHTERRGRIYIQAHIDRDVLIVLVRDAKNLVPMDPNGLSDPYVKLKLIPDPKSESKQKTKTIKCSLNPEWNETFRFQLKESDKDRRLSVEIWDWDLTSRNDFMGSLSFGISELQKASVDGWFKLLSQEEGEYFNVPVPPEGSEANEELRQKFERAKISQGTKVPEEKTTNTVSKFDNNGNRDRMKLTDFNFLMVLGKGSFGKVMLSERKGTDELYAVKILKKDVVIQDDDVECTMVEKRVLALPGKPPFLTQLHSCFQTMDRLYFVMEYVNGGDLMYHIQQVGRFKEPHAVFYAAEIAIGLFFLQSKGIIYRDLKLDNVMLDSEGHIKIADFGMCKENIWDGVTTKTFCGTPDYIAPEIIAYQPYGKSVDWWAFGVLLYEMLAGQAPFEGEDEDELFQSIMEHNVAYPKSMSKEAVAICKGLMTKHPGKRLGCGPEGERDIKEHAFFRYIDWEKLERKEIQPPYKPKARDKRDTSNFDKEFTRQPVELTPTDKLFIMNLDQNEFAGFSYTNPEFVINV
Sequence of Casein kinase II (Homo sapiens, UniProt P67870+P68400+P19784) (P67870 whole entry): as the sequence (P67870 whole entry) above
Sequence of Casein kinase II (Homo sapiens, UniProt P67870+P68400+P19784) (P68400 whole entry): as the sequence (P68400 whole entry) above
Sequence of Casein kinase II (Homo sapiens, UniProt P67870+P68400+P19784) (P19784 whole entry): as the sequence (P19784 whole entry) above

Consider `COc1ccc(/C=C2\NC(=O)NC2=O)cc1`, for which the 50% inhibitory concentration (IC50) entry is “Not Active” at Casein kinase II [1]; 10000 nM in data set [3]; “Not Active” in data set [4]; 6400 nM in data set [5]; greater than 10000 nM in data set [6]; “Not Active” in data set [7]. In addition, the pKa in data set [2] is 8.9.
As for `COc1ccc(/C=C2\CC(=O)NC2=O)cc1`, in [5], the IC50 is greater than 10000 nM.
Take `O=C1OCC/C1=C\c1ccc2c(c1)CCO2`: the IC50 on Casein kinase II [8] is greater than 10000 nM; in data set [3] it was greater than 10000 nM; in [4] (read-out: IC50) it was 820 nM; in [5], 960 nM; in [6] it was 2170 nM; in data set [7], “Not Active”. For the same compound, in data set [10] (read-out: IC50), the IC50 is greater than 10000 nM. This compound yielded a half-life at 1 µM in data set [9] greater than 2 h. In the data set on Plasma, the Stability entry is recorded as “Stable”.
Turning to `COc1ccc2c(c1)[nH]c1c(C)nccc12` [HARMINE], half-maximal inhibition in [11] (IC50) was put at 7200 nM.
For `O=C1NC(=O)/C(=C/c2ccc3nccnc3c2)S1`, the IC50 at Casein kinase II [8] was determined as 20 nM; in data set [12], 1600 nM; in data set [3], 70 nM; in data set [4] (read-out: IC50) it was 100 nM; in [5] it was 30 nM; in [6], 80 nM. The IC50 result in data set [7] is “Not Active”; in [11], 320 nM; in data set [10] (read-out: IC50), greater than 10000 nM.
Regarding `O=C1NC(=S)N/C1=C\c1ccc2ncsc2c1`, the IC50 on Casein kinase II [8] is 2400 nM; in [3], 20 nM; in data set [4] (read-out: IC50), 1500 nM; in data set [5], 700 nM; in data set [6] it was 900 nM; in data set [7] (read-out: IC50), greater than 10000 nM. The 50% inhibitory concentration (IC50) in data set [10] (read-out: IC50) was greater than 10000 nM.
Take `COc1ccc(/C=C2\CCCOC2=O)cc1`: the IC50 on Casein kinase II [8] is greater than 10000 nM; in data set [3], 7520 nM; in data set [4] (read-out: IC50), greater than 10000 nM; in [5], 1100 nM; in data set [6] it was 5800 nM; in data set [7], “Not Active”. Moreover, the IC50 result in data set [10] is “Not Active”.
For `O=C1OCC/C1=C\c1ccc2c(c1)OCO2`, the IC50 at Casein kinase II [8] was greater than 10000 nM; in data set [3], greater than 10000 nM; in data set [4] (read-out: IC50), 990 nM; in data set [5], 600 nM; in [6], 2630 nM; in data set [7] it was “Not Active”. For the same compound, the IC50 in [10] (read-out: IC50) is greater than 10000 nM.
Turning to `COc1ccc(/C=C2\CCOC2=O)cc1`, the IC50 entry on Casein kinase II [1] was “Not Active”; in data set [3], greater than 10000 nM; in data set [4] (read-out: IC50) it was greater than 10000 nM; in data set [5], 1810 nM; in data set [6], 3800 nM; in data set [7], “Not Active”. Further, in data set [10], the half-maximal inhibitory concentration (IC50) result is “Not Active”.
On to `COc1ccc(/C=C2\CC(C)OC2=O)cc1` (stereo not drawn), for which the IC50 on Casein kinase II [8] is greater than 10000 nM; in data set [3], 4370 nM; in data set [4] it was “Not Active”; in [5], 1200 nM; in [6], 10500 nM; in data set [7], “Not Active”.
Consider `O=C1OCC/C1=C\c1ccc2c(c1)OCCO2`, for which the IC50 was greater than 10000 nM on Casein kinase II [8]; greater than 10000 nM in data set [3]; 2040 nM in data set [4] (read-out: IC50); 880 nM in data set [5]; 4290 nM in data set [6]; “Not Active” in [7]. Moreover, the IC50 in [10] (read-out: IC50) was greater than 10000 nM.
In turn, `COc1ccc([C@@H]2Sc3ccccc3N(CCN(C)C)C(=O)[C@@H]2OC(C)=O)cc1` [DILTIAZEM] returned a half-life at 1 µM in [9] of 2.08 h.
As for `CC1C/C(=C\c2ccc3ncsc3c2)C(=O)O1` (stereo not drawn), the IC50 is greater than 10000 nM at Casein kinase II [8]; 170 nM in [3]; greater than 10000 nM in [4] (read-out: IC50); 1080 nM in data set [5]; 1680 nM in data set [6]; “Not Active” in data set [7]. In addition, the IC50 in data set [10] (read-out: IC50) is greater than 10000 nM.
`O=C1OCC/C1=C\c1ccc2c(c1)CCCO2`: the IC50 was greater than 10000 nM at Casein kinase II [8]; 3900 nM in data set [3]; greater than 10000 nM in [4] (read-out: IC50); 930 nM in data set [5]; 6700 nM in data set [6]; “Not Active” in data set [7]. Further, the IC50 in data set [10] (read-out: IC50) was greater than 10000 nM.
In turn, `CCOC(=O)[C@H](Cc1ccccc1)NC(C)=O` registered a half-life at 1 µM in [9] of less than 0.0833 h.
Regarding `COc1ccc(/C=C2/SC(=S)NC2=O)cc1`, the IC50 at Casein kinase II [8] is 220 nM; in data set [3] it was 5700 nM; in data set [4] (read-out: IC50), greater than 10000 nM; in data set [5], 250 nM; in data set [6], 1500 nM; in data set [7], “Not Active”. In addition, the IC50 in data set [11] is 9500 nM; in data set [10], “Not Active”. This compound registered a pKa in [2] of 5.8.
For `COc1ccc(/C=C2\NC(=O)SC2=O)cc1`, the IC50 on Casein kinase II [8] is 170 nM; in data set [3], 3600 nM; in data set [4] (read-out: IC50), 9200 nM; in data set [5] it was 1300 nM; in [6], 5200 nM; in data set [7], “Not Active”. In addition, the IC50 result in [10] is “Not Active”.
With `O=C1NC(=S)S/C1=C\c1ccc2c(c1)CCO2`, the IC50 is 100 nM at Casein kinase II [8]; 500 nM in data set [3]; 1000 nM in data set [4] (read-out: IC50); 100 nM in data set [5]; 300 nM in data set [6]; greater than 10000 nM in data set [7] (read-out: IC50). Further, the IC50 in data set [11] was 5600 nM; in data set [10] (read-out: IC50), greater than 10000 nM.

The record behind these values is ChEMBL document CHEMBL3774321, “Systematic diversification of benzylidene heterocycles yields novel inhibitor scaffolds selective for Dyrk1A, Clk1 and CK2” (Eur J Med Chem, 2016).
